Bioassay records (PubChem)
Only some compounds are listed: those with a hit (about 2.3% of all), similar ones and a draw of the others.
TAAR1 agonist = human TAAR1 agonists, primary screen, Fluo-8 calcium fluorescence, CHO RD-HGA16 cells; Trace amine-associated receptor 1 (Homo sapiens), Q96RJ0; vehicle wells 0%, saturating PEA agonist 100%; activation, % at 3 µM; hit rate 0.99% among 360,000;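 active means activation above the mean activation of all test compounds in the run plus 3 SD, cut at about 38% in these data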
Target sequence (Q96RJ0 whole entry, looked up): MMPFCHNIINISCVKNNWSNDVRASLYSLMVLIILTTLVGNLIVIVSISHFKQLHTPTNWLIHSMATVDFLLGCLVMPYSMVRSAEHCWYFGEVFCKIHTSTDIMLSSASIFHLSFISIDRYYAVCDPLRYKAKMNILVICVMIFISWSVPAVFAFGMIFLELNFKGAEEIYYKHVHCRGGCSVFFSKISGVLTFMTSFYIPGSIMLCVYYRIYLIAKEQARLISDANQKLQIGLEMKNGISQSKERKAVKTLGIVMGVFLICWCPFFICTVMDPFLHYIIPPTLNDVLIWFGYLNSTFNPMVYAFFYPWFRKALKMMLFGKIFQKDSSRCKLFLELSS
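Benchmarks: low control DMSO, high control PEA (EC100); System: CHO RD-HGA16 cells carrying human TAAR1 plus Gα16; Detection: Fluo-8 fluorescence, 5 s baseline then 140 s kinetic read; Schedule: 17-24 h plating, Fluo-8 75 min 37 °C, 30 min RT; Read-out basis: % activation from peak over basal fluorescence ratio, DMSO-to-PEA scaled.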
TAAR1 antagonist = human TAAR1 antagonists, primary screen, Fluo-8 calcium fluorescence, CHO RD-HGA16 cells | Trace amine-associated receptor 1 (Homo sapiens), Q96RJ0 | antagonist | inhibition, % at 3 µM | hit rate 1.5% among 360,000;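 active means inhibition above a per-plate cutoff, the mean inhibition of test compounds on that plate plus 3 SD, cut at about 49% in these data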
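Assay system: CHO-derived RD-HGA16 cells stably expressing human TAAR1 plus Gα16. Timing: 140 s kinetic read after compound, 140 s after agonist. Technique: kinetic Fluo-8 calcium fluorescence measurement. Measure: % inhibition of agonist calcium response.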
OXTR ag = human OXTR agonists, primary screen, fluorescence, CHO-OTR cells, Fluo-8 calcium; Oxytocin receptor (Homo sapiens), P30559; Fluo-8 calcium fluorescence; normalized: DMSO 0%, oxytocin 100%; activation, % at 3 µM; hit rate 0.32% among 320,000; AID 2435, 2010;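 active means activation above the mean of all tested compounds plus 3 SD, cutoff set per screening run, cut at about 20% in these data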;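 further: peak over basal fluorescence ratio from a 100 s FLIPR kinetic read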
Target sequence (P30559 whole entry, looked up): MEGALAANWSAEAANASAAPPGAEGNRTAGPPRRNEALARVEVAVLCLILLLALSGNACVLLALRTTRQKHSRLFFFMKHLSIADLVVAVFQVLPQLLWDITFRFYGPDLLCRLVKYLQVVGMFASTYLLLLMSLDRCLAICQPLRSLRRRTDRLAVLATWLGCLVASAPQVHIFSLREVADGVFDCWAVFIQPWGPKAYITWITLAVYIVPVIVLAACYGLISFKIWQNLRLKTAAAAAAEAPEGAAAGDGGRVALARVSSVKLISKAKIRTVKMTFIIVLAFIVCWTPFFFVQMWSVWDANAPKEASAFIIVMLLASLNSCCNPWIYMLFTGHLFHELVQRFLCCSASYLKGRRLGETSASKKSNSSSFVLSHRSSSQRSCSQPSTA
OXTR potentiate = human OXTR potentiators, primary screen, fluorescence, CHO-OTR cells, Fluo-8 calcium; Oxytocin receptor (Homo sapiens), P30559; Fluo-8 calcium fluorescence, potentiator mode; 0% = oxytocin EC15, 100% = EC100; AID 2445, 2010; hit rate 0.061% among 320,000; activation, % at 3 µM;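 active means activation above that plate's cutoff, the mean activation of tested compounds plus 3 SD, cut at about 6.6% in these data, passing the limit was not always enough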
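test system = CHO-OTR cells, human receptor | compound = single-point 3.0 µM | schedule = 6 min compound pre-incubation at room temperature, 100 s kinetic read | signal = Fluo-8 no-wash calcium dye fluorescence, excitation 470-495 nm, emission 515-575 nm | repeats = single well per compound, singlicate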
V1R ag counter = agonists of human V1a receptor, primary screen, counter-screen for OXTR agonist project, fluorescence, CHO-V1R cells | AID 2797, 2010 | hit rate 0.25% among 320,000 | activation, % at 3 µM | Vasopressin V1a receptor (Homo sapiens), P37288 | Fluo-8 calcium fluorescence, agonist mode; 0% DMSO, 100% 3 nM vasopressin;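 active means activation above the mean activation of all tested compounds plus 3 SD, per screening run, cut at about 20% in these data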;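 further: signal is peak over basal fluorescence ratio across a 100 second FLIPR read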
TAAR1 ag conf = human TAAR1 agonists, retest of hits, confirmation, Fluo-8 calcium fluorescence, CHO RD-HGA16 cells; hit rate 82% among 2,400; shares compounds with TAAR1 agonist; scaled: DMSO 0%, maximal phenethylamine 100%; activation, % at 3 µM;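 active means activation above a cutoff set at the run's mean compound activation plus 3 SD, cut at about 39% in these data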
Ga16 ag counter = nonselective calcium mobilization agonists, CHO-Ga16 cells, counter-screen for hTAAR1 agonist project, cell-based, fluorescence, CHO-Ga16 parental line. shares compounds with TAAR1 agonist. Fluo-8 calcium fluorescence; normalized to maximal ATP response, DMSO zero. activation, % at 3 µM. hit rate 50% among 2,400. AID 651787, 2012;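 active means activation above the run cutoff, the mean activation over all tested wells plus 3 SD, cut at about 12% in these data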
TAAR1 desensitize = TAAR1 desensitization by agonist hits, confirmation, counter-screen for TAAR1 agonist project, cell-based, fluorescence, tachyphylaxis. shares compounds with TAAR1 agonist. CHO RD-HGA16 hTAAR1, Fluo-8 calcium, beta-PEA response inhibition. inhibition, % at 3 µM. hit rate 46% among 2,400. AID 651951, 2012;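 active means inhibition above the run cutoff, the mean inhibition of all test compounds plus 3 SD, cut at about 49% in these data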;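 further: beta-PEA stimulus applied at its EC80; loss of beta-PEA calcium signal after compound pretreatment read as receptor desensitization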
Ga16 antag count = inhibition of ATP-evoked calcium response in CHO-Ga16 cells, counter-screen for TAAR1 agonist project, cell-based, fluorescence; shares compounds with TAAR1 agonist; CHO-Ga16 ATP-induced calcium, Fluo-8 fluorescence; inhibition, % at 3 µM; hit rate 39% among 2,400; AID 651952, 2012;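 active means inhibition above the plate's mean compound inhibition plus 3 SD, computed per plate, cut at about 22% in these data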
Numbers stand for hits; i = inactive; nt = no result given.

SMILES | TAAR1 agonist | TAAR1 antagonist | OXTR ag | OXTR potentiate | V1R ag counter | TAAR1 ag conf | Ga16 ag counter | TAAR1 desensitize | Ga16 antag count
COc1ccc(Nc2nc(N)nc(CN3CCC(C)CC3)n2)cc1 | i | i | i | i | i | nt | nt | nt | nt
CC1(C)C[C@H](O)[C@]2(CO)[C@H](O)C[C@]3(C)C(=CCC4[C@@]5(C)CC[C@H](O)C(C)(C)C5CC[C@]43C)[C@@H]2C1 (some centres undefined) | 51 | i | i | i | i | i | i | i | i
O=C(CN1C(=O)NC2(CCCCC2)C1=O)N1CCN(S(=O)(=O)c2ccc(F)cc2)CC1 | i | i | i | i | i | nt | nt | nt | nt
Cc1ccc(-n2sc3ccccc3c2=O)cc1S(=O)(=O)N1CCCCC1 | 70 | i | i | i | i | i | 14 | i | i
CCN(CC)c1ccc(/C=C2/SC(=O)N(C(C)C)C2=O)o1 | 73 | 54 | nt | nt | nt | 69 | 73 | 64 | 68
Cc1ccc(CN(C)C(=O)c2cc(Br)c(Br)s2)o1 | i | i | i | i | i | nt | nt | nt | nt
COc1ccc(Nc2cc(C)nc(N)n2)cc1 | i | i | i | i | i | nt | nt | nt | nt
CN1/C(=C\C=C2/C(=O)Oc3ccccc3C2=O)C(C)(C)c2ccccc21 | 612 | 105 | 367 | i | 261 | 331 | 357 | 107 | 103
COc1ccc(-c2csc(C(O)c3ccc(F)c(F)c3)n2)cc1 (centres undefined) | 57 | 77 | nt | nt | nt | 52 | 33 | 70 | 53
CCCCNc1cccc2c1S(=O)(=O)N[C@@H](Cc1ccccc1)CO2 | i | i | nt | nt | nt | nt | nt | nt | nt
O=C1S/C(=C\c2ccc(N3CCOCC3)o2)C(=O)N1c1ccccc1 | 209 | 83 | i | i | i | 140 | 163 | 82 | 87
COc1ccc(OCC(=O)Nc2cccc(-c3nc4ccccc4[nH]3)c2)cc1 | i | i | i | i | i | nt | nt | nt | nt
CCCCCCCCN1C(=O)[C@H](CC(=O)NCC2CCCCC2)C[C@@]2(C(=O)OC)CCCCC=C12 | i | i | nt | nt | nt | nt | nt | nt | nt
O=C(N/N=C/c1ccco1)c1cc(-c2ccc3ccccc3c2)n[nH]1 | 48 | 71 | i | i | i | 67 | 53 | 96 | 88
CCOc1ccc(NS(=O)(=O)c2ccc(C(=O)N3CCCCC3)cc2)cc1 | 67 | i | 24 | i | 28 | 66 | 45 | i | 35
NC(Cc1ccccc1)c1csc(Nc2ccc(C(=O)NCCO)cc2)n1 (centres undefined) | 45 | i | nt | nt | nt | 76 | i | 58 | i
CN(C)S(=O)(=O)c1cccc(-n2sc3ccccc3c2=O)c1 | 64 | i | i | i | i | 50 | 34 | i | 22
COC(=O)c1cccc(NS(=O)(=O)c2ccc(OC)c(C(=O)N3CCOCC3)c2)c1C | i | i | i | i | i | nt | nt | nt | nt
Cc1cc(C)c2c(=O)cc(C(F)(F)F)oc2n1 | i | i | i | i | i | nt | nt | nt | nt
CC(C)(C)C(=O)N1CCN(c2ccc([N+](=O)[O-])cc2Cl)CC1 | i | i | i | i | i | nt | nt | nt | nt
O=C(O)/C=C/C(=O)NCc1csc2ccccc12 | nt | nt | i | i | i | nt | i | nt | i
O=C(/C=C/c1ccccc1)Nc1cccc(C(=O)NCc2ccccc2)c1 | i | i | nt | nt | nt | nt | nt | nt | nt
N/C(Cc1cccc2ccccc12)=N\OC(=O)COc1ccccc1 | 54 | i | i | i | i | 61 | i | i | i
CCC(C)(C)NC(=O)CN(Cc1ccc2c(c1)OCO2)C(=O)CCC(=O)Nc1cc(C)ccn1 | i | i | i | i | i | nt | nt | nt | nt
COC(=O)[C@]12C[C@H](CC(=O)N3CCOCC3)C(=O)N(Cc3ccccc3)C1=C[C@H](C1CCCC1)O[C@@H]2C | i | i | nt | nt | nt | nt | nt | nt | nt
SMILES | TAAR1 agonist | TAAR1 antagonist | OXTR ag | OXTR potentiate | V1R ag counter | TAAR1 ag conf | Ga16 ag counter | TAAR1 desensitize | Ga16 antag count
COC1OC(c2ccccc2)=C(c2cnc(N)nc2)c2ccc(F)cc21 (centres undefined) | i | i | nt | nt | nt | nt | nt | nt | nt
Cc1ccc(CN2CCC(c3cc(-c4ccc(Cl)cc4)n[nH]3)CC2)cc1 | 67 | i | i | i | i | 85 | 21 | 75 | 31
Cn1sc2ccccc2c1=O | 46 | i | nt | nt | nt | i | 26 | i | i
CCc1cc2c(=O)oc(-c3ccccc3F)nc2s1 | i | i | i | i | i | nt | nt | nt | nt
Cc1ccccc1N1CC(C(=O)Nc2nnc(SCCN3CCOCC3)s2)CC1=O (centres undefined) | i | i | i | i | i | nt | nt | nt | nt
O=C(NCCCCc1ccccc1)c1ccccc1 | i | i | i | i | i | nt | nt | nt | nt
CCCCC(=O)NC(=S)NNC(=O)c1ccc(OC)cc1 | 85 | i | i | i | i | 99 | 82 | 51 | 44
Cc1ccccc1-c1ccc2c(c1)[C@@H]1C[C@H](N(C)C(=O)Nc3ccccc3)[C@H]([C@H](C)O)CN1CC2 | i | i | nt | nt | nt | nt | nt | nt | nt
CS(=O)(=O)N(CC(=O)N1CCc2ccccc2C1)c1cccc([N+](=O)[O-])c1 | 60 | i | i | i | i | 54 | i | i | i
CS(=O)(=O)N(Cc1ccccc1)c1ccc(C(=O)N2CCc3ccccc3C2)cc1 | 93 | 91 | i | i | i | 101 | i | 97 | 25
CS(=O)(=O)c1ccc(Nc2nc(C(N)Cc3ccccc3)cs2)cc1 (centres undefined) | 47 | i | nt | nt | nt | 75 | i | i | i
CCCCN(C)C(=O)c1ccc(Nc2nc(C(N)Cc3ccccc3)cs2)nc1 (centres undefined) | 49 | i | nt | nt | nt | 73 | 16 | 54 | 32
CC(C)(C)S(=O)N1C[C@@H]2CC(=O)C(CCO)=C2[C@H]1CCO (some centres undefined) | i | i | nt | nt | nt | nt | nt | nt | nt
CCN(CC(=O)Nc1ccc(OC)cc1)C(=O)c1ccc(NS(=O)(=O)c2ccc(C(C)=O)cc2)cc1 | i | i | i | i | i | nt | nt | nt | nt
CCOC(=O)c1ccc(NS(=O)(=O)c2ccc(SC)cc2)cc1 | 46 | i | i | i | i | 40 | 19 | i | 26
O=C(NCc1ccncc1)Nc1cccc(Cl)c1 | i | i | i | i | i | nt | nt | nt | nt
COC(=O)C1=C(C)N(C)C(=NCc2ccccc2C(F)(F)F)NC1c1cccc(F)c1 (centres undefined) | i | i | nt | nt | nt | nt | nt | nt | nt
CCCCOC(=O)Cn1c(=N)n(CCC)c2ccccc21 | i | i | i | i | i | nt | nt | nt | nt
